Assay results as given in ChEMBL document CHEMBL4406821, “Novel dual inhibitors targeting CDK4 and VEGFR2 synergistically suppressed cancer progression and angiogenesis” (Eur J Med Chem, 2019).
The source made the active and inactive calls. The rule behind the calls is not given here.

Tests used:
[1] = test system: SiHa; assay: Induction of apoptosis in human SiHa cells assessed as increase in late apoptotic cells at 20 to 40 nM incubated for 48 hrs by annexin V FITC and propidium iodide staining based flow cytometry; type: functional, cell-based
Procedure, shortened: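 Annexin V-FITC/PI double staining with flow-cytometric readout. MDA-MB-231, T-47D, SiHa and HeLa cells were treated with graded concentrations for 48 h. MDA-MB-231 and T-47D were grown in DMEM and SiHa in 1640 medium, each with 10% FBS and 1% penicillin/streptomycin at 37°C under 5% CO2. Early- and late-stage apoptotic fractions were scored.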

[2] = Cmax in Sprague-Dawley rat at 10 mg/kg, po by HPLC-MS analysis; type: ADME, organism-based; set-up: dose 10 mg/kg, route oral; conditions: in vivo
Procedure, shortened: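 Rats fitted with jugular vein catheters for serial blood sampling. Compound dissolved in saline with 5% (v/v) DMSO and given as a single 10 mg/kg dose iv or po after an overnight fast, n = 5 per group. Plasma isolated at once and measured by HPLC with tandem MS detection. Parameters derived by noncompartmental fitting.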

[3] = Oral bioavailability in Sprague-Dawley rat at 10 mg/kg by HPLC-MS analysis; type: ADME, organism-based; conditions: in vivo
[4] = target: Tyrosine-protein kinase receptor UFO (Homo sapiens) (UniProt P30530); assay: Inhibition of recombinant human AXL (473 to end residues) at 1 uM using KKSRGDYMTMQIG as substrate incubated for 40 mins in presence of [gamma-33P]-ATP by scintillation counting method relative to control
Procedure, shortened: (§1)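 Kinase panel profiling at 1 μM performed by Eurofins KinaseProfiler; percent inhibition reported as mean of two independent experiments.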

[5] = target: Death-associated protein kinase 2 (Homo sapiens) (UniProt Q9UIK4); assay: Inhibition of recombinant full length human DAPK2 at 1 uM using calmodulin as substrate incubated for 40 mins in presence of [gamma-33P]-ATP by scintillation counting method relative to control; procedure, shortened: as §1
[6] = target: Inhibitor of nuclear factor kappa-B kinase subunit alpha (Homo sapiens) (UniProt O15111); assay: Inhibition of recombinant human full length IKKalpha at 1 uM using peptide as substrate incubated for 40 mins in presence of [gamma-33P]-ATP by scintillation counting method relative to control
Procedure, shortened: (§2)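 Tested at a single 1 uM in an outsourced commercial kinase-profiling panel, read as percent inhibition. Each value is the mean of two independent experiments.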

[7] = target: Serine/threonine-protein kinase 26 (Homo sapiens) (UniProt Q9P289); assay: Inhibition of recombinant human MST4 (4 to 304 residues) at 1 uM using RLGRDKYKTLRQIRQ as substrate incubated for 40 mins in presence of [gamma-33P]-ATP by scintillation counting method relative to control
[8] = target: Mitogen-activated protein kinase kinase kinase 2 (Homo sapiens) (UniProt Q9Y2U5); assay: Inhibition of recombinant human full length MEKK2 at 1 uM using myelin basic protein as substrate incubated for 40 mins in presence of [gamma-33P]-ATP by scintillation counting method relative to control
[9] = target: G protein-coupled receptor kinase 6 (Homo sapiens) (UniProt P43250); assay: Inhibition of recombinant human full length GRK6 at 1 uM using casein as substrate incubated for 40 mins in presence of [gamma-33P]-ATP by scintillation counting method relative to control; procedure, shortened: as §2
[10] = target: PAS domain-containing serine/threonine-protein kinase (Homo sapiens) (UniProt Q96RG2); assay: Inhibition of recombinant human PASK (995 to end residues) at 1 uM using KKLNRTLSFAEPG as substrate incubated for 40 mins in presence of [gamma-33P]-ATP by scintillation counting method relative to control
[11] = target: Serine/threonine-protein kinase mTOR (Homo sapiens) (UniProt P42345); assay: Inhibition of recombinant human full length mTOR at 1 uM using as peptide substrate incubated for 40 mins in presence of [gamma-33P]-ATP by scintillation counting method relative to control
Procedure, shortened: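 Single-point inhibition at 1 uM measured in a commercial kinase profiling panel (KinaseProfiler); each value is the mean of two independent experiments.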

[12] = target: DNA-dependent protein kinase catalytic subunit (Homo sapiens) (UniProt P78527); assay: Inhibition of recombinant human full length DNA-PK at 1 uM using GST-cMyc-p53 as substrate incubated for 40 mins in presence of [gamma-33P]-ATP by scintillation counting method relative to control
[13] = target: Protein kinase C zeta type (Homo sapiens) (UniProt Q05513); assay: Inhibition of recombinant human PKCzeta (2 to end residues) at 1 uM using ERMRPRKRQGSVRRRV as substrate incubated for 40 mins in presence of [gamma-33P]-ATP by scintillation counting method relative to control
[14] = test system: PI3-kinase p110-alpha/p85-alpha (Homo sapiens), P27986+P42336 [H1047R]; assay: Inhibition of recombinant human full length PI3K p110alpha/p85alpha H1047R mutant at 1 uM using phosphatidylinositol 4,5-bisphosphate as substrate incubated for 40 mins in presence of [gamma-33P]-ATP by scintillation counting method relative to control; type: protein-complex assay
[15] = test system: PI3-kinase p110-alpha/p85-alpha (Homo sapiens), P27986+P42336 [E545K]; assay: Inhibition of recombinant human full length PI3K p110alpha/p85alpha E545K mutant at 1 uM using phosphatidylinositol 4,5-bisphosphate as substrate incubated for 40 mins in presence of [gamma-33P]-ATP by scintillation counting method relative to control; type: protein-complex assay
[16] = test system: HUVEC; assay: Antiproliferative activity against HUVEC cells assessed as reduction in cell viability measured upto 72 hrs by CCK8 assay; type: functional, cell-based; conditions: Homo sapiens
Procedure, shortened: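 HUVECs, 3×10³ cells/well, kept in 1640 medium with 10% FBS at 37°C and 5% CO₂. Cells were treated at 20 or 40 nM or vehicle, and viability was read by CCK-8 (absorbance 450 nm) at 0, 12, 24, 36, 48, 60 and 72 h. Five replicates per sample.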

[17] = test system: T47D; assay: Induction of cell cycle arrest in human T47D cells assessed as decrease in cell accumulation in S phase at 20 to 40 nM incubated for 36 hrs by propidium iodide staining based flow cytometry; type: functional
Procedure, shortened: (§3)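 Cells were treated with graded concentrations for 36 h, then fixed overnight in 70% ice-cold ethanol at 4°C and resuspended in PBS. Staining used 50 µg/ml PI plus 5 µg/ml RNase at 37°C for 30 min. DNA content was analysed by FACS to give G0/G1, S and G2/M fractions.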

[18] = test system: T47D; assay: Induction of apoptosis in human T47D cells assessed as decrease in Bcl2 expression at 20 to 40 nM incubated for 48 hrs by Western blot analysis; type: functional, cell-based
Procedure, shortened: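 Cancer cells were exposed to graded concentrations for 48 h, washed three times in PBS and lysed in RIPA buffer. Immunoblots were probed with anti-Rb, anti-phospho-Rb, anti-Ki67 and anti-Bcl-2, each at 1:1000. β-actin served as loading control.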

[19] = Toxicity in BALB/c mouse assessed as toxic effects in spleen at 40 mg/kg, po administered for 48 hrs by hematoxylin and eosin staining method; conditions: in vivo
[20] = test system: MDA-MB-231; assay: Induction of cell cycle arrest in human MDA-MB-231 cells assessed as accumulation in G2/M phase at 40 nM incubated for 36 hrs by propidium iodide staining based flow cytometry; type: functional; procedure, shortened: as §3

Chain of Serine/threonine-protein kinase 26 (Homo sapiens) (Q9P289 2-416 limits assumed): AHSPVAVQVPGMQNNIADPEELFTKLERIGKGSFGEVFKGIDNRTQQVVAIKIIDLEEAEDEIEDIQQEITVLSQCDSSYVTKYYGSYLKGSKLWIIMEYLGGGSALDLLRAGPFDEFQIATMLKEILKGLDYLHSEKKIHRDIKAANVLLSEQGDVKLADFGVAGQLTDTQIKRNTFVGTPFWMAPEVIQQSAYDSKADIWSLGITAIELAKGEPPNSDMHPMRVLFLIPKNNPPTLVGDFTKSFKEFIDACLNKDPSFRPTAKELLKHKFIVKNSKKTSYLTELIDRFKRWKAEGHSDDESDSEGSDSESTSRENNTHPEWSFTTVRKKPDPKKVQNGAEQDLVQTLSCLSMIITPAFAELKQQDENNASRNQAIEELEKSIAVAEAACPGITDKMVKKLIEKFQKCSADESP
Chain of Death-associated protein kinase 2 (Homo sapiens) (Q9UIK4 whole entry, looked up): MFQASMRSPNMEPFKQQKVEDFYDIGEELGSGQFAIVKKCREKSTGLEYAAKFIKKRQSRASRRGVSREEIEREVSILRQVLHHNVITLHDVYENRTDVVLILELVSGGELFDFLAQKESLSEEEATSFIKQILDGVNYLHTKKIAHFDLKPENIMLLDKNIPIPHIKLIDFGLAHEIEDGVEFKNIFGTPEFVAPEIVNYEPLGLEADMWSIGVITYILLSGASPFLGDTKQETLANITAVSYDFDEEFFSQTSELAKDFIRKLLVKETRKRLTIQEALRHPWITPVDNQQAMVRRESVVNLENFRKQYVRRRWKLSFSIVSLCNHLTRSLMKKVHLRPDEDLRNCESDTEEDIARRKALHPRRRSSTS
Chain of Tyrosine-protein kinase receptor UFO (Homo sapiens) (P30530 whole entry): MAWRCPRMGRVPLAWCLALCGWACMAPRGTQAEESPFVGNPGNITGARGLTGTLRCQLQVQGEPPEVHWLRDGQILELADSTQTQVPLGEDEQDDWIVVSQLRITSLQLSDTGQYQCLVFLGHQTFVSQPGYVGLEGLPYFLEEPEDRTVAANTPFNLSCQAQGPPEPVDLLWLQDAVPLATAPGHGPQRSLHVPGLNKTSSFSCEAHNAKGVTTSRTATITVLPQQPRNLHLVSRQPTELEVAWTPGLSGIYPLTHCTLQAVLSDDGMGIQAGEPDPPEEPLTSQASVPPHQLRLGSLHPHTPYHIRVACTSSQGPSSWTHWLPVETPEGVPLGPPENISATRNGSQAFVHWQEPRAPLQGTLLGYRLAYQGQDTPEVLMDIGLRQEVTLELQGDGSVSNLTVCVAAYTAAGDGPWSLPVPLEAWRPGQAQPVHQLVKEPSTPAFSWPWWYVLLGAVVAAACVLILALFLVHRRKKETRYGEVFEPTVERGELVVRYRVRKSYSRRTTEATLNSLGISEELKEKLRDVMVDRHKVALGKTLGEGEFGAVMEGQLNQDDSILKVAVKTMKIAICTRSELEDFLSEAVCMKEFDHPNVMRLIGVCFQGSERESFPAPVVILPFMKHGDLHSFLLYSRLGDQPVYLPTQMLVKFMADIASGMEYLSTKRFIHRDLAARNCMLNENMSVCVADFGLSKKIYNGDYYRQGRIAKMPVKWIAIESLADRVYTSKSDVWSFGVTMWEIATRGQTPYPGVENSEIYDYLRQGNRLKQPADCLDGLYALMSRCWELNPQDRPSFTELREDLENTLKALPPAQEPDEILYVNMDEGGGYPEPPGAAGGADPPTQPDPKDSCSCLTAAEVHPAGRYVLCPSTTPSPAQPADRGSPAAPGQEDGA
Chain of Protein kinase C zeta type (Homo sapiens) (Q05513 whole entry): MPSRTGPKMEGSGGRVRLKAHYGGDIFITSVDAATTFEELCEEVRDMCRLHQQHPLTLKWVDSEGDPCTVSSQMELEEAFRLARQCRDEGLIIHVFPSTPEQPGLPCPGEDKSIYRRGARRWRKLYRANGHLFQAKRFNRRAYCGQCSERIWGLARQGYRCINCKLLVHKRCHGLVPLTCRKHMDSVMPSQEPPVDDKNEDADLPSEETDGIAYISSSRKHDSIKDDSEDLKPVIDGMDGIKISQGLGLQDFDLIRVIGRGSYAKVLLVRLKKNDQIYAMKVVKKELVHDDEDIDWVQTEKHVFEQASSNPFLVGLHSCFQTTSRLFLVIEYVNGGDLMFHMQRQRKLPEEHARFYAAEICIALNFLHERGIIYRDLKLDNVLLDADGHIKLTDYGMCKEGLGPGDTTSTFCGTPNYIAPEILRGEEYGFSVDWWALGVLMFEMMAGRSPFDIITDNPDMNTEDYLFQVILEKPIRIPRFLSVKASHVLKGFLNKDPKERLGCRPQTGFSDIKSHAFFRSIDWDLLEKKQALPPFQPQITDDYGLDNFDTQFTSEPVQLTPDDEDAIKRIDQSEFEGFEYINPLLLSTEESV
Chain of Inhibitor of nuclear factor kappa-B kinase subunit alpha (Homo sapiens) (O15111 whole entry): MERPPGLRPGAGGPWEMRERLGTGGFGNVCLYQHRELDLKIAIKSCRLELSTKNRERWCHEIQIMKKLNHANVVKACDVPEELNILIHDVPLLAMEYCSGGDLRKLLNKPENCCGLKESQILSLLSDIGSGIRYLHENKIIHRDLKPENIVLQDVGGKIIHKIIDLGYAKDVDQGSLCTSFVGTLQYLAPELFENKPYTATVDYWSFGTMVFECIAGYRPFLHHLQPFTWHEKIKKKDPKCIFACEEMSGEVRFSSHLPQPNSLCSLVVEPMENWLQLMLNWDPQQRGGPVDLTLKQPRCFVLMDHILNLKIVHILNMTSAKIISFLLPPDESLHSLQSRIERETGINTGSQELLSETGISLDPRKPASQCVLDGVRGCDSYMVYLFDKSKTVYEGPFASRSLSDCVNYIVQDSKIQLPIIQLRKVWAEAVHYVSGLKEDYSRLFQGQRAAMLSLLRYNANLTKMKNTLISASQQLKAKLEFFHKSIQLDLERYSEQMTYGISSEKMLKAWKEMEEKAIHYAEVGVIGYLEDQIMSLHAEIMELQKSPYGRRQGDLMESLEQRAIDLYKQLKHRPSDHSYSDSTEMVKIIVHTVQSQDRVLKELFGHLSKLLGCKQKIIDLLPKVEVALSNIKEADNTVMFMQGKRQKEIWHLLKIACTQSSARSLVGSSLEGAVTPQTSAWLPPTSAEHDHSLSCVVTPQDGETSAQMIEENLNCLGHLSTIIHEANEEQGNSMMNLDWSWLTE
Chain of PAS domain-containing serine/threonine-protein kinase (Homo sapiens) (Q96RG2 whole entry, the tested form may be a part): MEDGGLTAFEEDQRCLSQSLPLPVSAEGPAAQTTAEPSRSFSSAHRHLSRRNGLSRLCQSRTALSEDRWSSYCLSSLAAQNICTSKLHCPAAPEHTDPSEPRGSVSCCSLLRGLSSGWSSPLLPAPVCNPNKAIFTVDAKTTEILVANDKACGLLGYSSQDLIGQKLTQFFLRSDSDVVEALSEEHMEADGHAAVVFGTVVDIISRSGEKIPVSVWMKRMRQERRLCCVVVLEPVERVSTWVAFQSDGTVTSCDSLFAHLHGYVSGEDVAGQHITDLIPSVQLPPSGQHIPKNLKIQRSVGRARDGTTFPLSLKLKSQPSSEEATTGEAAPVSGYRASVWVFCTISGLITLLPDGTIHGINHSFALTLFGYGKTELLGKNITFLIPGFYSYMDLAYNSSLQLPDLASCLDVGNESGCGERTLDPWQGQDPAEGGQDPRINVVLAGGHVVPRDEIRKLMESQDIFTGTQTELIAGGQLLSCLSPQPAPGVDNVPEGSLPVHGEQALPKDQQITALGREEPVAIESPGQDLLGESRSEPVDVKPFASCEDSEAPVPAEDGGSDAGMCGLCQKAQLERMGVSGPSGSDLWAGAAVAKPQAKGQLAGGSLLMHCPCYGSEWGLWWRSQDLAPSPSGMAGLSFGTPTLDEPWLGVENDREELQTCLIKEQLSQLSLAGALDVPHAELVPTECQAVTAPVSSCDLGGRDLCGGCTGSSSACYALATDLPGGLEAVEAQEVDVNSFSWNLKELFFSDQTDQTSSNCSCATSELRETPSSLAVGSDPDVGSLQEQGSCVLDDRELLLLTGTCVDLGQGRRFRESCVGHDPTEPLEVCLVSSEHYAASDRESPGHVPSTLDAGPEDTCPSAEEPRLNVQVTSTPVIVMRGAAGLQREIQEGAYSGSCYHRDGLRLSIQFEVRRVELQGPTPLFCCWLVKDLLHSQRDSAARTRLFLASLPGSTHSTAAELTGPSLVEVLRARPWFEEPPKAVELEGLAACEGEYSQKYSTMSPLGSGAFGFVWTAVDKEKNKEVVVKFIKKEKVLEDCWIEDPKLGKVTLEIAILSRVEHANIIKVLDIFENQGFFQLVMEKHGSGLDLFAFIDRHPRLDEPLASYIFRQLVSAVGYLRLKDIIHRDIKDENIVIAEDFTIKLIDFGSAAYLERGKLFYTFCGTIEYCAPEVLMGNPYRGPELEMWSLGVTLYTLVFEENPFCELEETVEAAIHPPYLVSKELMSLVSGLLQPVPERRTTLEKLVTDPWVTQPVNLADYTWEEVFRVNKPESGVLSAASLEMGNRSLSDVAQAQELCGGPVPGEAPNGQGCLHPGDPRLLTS
Chain of Mitogen-activated protein kinase kinase kinase 2 (Homo sapiens) (Q9Y2U5 whole entry): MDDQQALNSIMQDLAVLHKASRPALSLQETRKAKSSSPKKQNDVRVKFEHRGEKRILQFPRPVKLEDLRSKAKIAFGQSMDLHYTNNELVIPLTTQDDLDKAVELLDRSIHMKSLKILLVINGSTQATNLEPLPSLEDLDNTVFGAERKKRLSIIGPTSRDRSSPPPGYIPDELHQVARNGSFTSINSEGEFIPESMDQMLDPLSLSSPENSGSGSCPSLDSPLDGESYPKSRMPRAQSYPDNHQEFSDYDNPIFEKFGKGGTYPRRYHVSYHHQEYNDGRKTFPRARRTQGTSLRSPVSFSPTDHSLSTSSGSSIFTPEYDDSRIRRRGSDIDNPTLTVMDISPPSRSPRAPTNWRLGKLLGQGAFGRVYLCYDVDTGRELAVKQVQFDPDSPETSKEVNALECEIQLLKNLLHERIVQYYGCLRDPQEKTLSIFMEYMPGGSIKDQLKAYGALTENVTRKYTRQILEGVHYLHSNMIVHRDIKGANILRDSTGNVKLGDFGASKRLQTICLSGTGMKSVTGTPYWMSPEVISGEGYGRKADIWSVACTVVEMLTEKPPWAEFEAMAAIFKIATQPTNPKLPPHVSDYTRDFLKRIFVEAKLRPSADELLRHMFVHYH

| Structure (SMILES) | Activity [1] | Cmax [2] [µg/mL] | bioavailability [3] [%] | inhibition [4] [%] | inhibition [5] [%] | inhibition [6] [%] | inhibition [7] [%] | inhibition [8] [%] | inhibition [9] [%] | inhibition [10] [%] | inhibition [11] [%] | inhibition [12] [%] | inhibition [13] [%] | inhibition [14] [%] | inhibition [15] [%] | inhibition [16] | Activity [17] | Activity [18] | Activity [19] | Activity [20] |
| --- | --- | --- | --- | --- | --- | --- | --- | --- | --- | --- | --- | --- | --- | --- | --- | --- | --- | --- | --- | --- |
| Cc1ccc(NC(=O)C2(C(=O)Nc3ccc(Nc4ncc(F)c(-c5cc(F)c6nc(C)n(C(C)C)c6c5)n4)cc3)CC2)cc1 | Active | 1 | 60 | 65 | 10 | 0 | 48 | 79 | 0 | 19 | 0 | 3 | 4 | 7 | 2 | Dose-dependent effect | Active | Active | Non-Toxic |  |
| COc1cc2nccc(Oc3ccc(NC(=O)C4(C(=O)Nc5ccc(F)cc5)CC4)cc3)c2cc1OC [CABOZANTINIB] |  |  |  |  |  |  |  |  |  |  |  |  |  |  |  |  |  |  |  | Active |
